Measurements published in ChEMBL document CHEMBL1926556, “Synthesis and biological activities of 2-[(heteroaryl)methyl]imidazolines” (Bioorg Med Chem, 2012).
The source made the active and inactive calls. The rule behind the calls is not given here.

How the values were obtained:
[1] = Displacement of [3H]BFI from imidazoline I2 receptor in Sprague-Dawley rat brain membranes after 45 mins by scintillation counting; assay type: cell membranes, Membrane
In short: (§1)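 Crude P2 membranes from male Sprague–Dawley rat brain (250–280 g), 0.2–0.3 mg protein. Radioligand 1 nM: [3H]2BFI for I2, [3H]prazosin for α1, [3H]RX821002 for α2. Non-specific binding defined by 10 µM BU224 (I2), 10 µM phenylephrine (α1) or 10 µM rauwolscine (α2). 11 concentrations from 0.01 nM to 100 µM, triplicate, 45 min at RT. Filtration and scintillation counting; Ki by Cheng–Prusoff.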

[2] = biological target: T1, Adrenergic receptor alpha-2 (Rattus norvegicus, UniProt P22086+P19328+P22909); assay: Displacement of […] from adrenoceptor alpha2 in Sprague-Dawley rat brain membranes after 45 mins by scintillation counting; assay type: cell membranes, Membrane; in short: as §1
T1 sequence (P22086 whole entry): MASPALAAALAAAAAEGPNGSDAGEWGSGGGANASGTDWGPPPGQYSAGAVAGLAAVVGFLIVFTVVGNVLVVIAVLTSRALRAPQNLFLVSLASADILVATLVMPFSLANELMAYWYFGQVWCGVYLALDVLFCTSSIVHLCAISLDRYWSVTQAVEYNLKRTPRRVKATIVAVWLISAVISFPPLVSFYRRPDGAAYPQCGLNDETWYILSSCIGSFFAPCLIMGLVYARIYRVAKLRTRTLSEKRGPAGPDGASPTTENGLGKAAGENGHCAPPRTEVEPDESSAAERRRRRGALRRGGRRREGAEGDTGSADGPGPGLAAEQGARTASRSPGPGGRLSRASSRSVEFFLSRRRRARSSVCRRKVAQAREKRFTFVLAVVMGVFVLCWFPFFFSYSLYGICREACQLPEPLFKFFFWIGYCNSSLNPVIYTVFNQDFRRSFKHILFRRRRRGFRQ
T1 sequence (P19328 whole entry): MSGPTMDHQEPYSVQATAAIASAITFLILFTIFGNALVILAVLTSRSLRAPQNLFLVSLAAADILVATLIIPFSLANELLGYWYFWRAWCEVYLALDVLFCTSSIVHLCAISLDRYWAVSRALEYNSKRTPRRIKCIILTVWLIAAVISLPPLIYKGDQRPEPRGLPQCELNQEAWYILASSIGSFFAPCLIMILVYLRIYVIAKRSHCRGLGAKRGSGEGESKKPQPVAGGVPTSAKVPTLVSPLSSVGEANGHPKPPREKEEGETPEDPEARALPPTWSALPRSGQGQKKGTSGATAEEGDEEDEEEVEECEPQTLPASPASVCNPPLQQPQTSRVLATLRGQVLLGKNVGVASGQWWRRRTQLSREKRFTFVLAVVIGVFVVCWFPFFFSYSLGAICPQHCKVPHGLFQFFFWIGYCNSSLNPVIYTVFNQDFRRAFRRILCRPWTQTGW
T1 sequence (P22909 whole entry): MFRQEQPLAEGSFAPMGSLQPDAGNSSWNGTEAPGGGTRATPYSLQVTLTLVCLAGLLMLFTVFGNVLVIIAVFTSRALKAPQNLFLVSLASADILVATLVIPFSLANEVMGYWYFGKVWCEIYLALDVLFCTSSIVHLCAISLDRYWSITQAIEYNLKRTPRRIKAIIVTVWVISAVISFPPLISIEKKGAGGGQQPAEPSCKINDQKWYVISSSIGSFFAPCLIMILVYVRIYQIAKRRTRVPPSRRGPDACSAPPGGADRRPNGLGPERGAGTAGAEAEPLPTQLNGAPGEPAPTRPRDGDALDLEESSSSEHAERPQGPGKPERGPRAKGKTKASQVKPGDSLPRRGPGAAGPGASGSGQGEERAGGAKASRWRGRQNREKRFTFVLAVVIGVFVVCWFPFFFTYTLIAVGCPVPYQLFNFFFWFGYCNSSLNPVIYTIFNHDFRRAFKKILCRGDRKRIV

[3] = biological target: T2, Alpha-2A adrenergic receptor (Homo sapiens, UniProt P08913); assay: Agonist activity at human adrenoceptor alpha2A expressed in CHOK1 cells assessed as stimulation of agonist-induced [35S]GTPgammaS binding by scintillation counting; assay type: functional, cell-based, CHO-K1
T2 sequence (P08913 whole entry): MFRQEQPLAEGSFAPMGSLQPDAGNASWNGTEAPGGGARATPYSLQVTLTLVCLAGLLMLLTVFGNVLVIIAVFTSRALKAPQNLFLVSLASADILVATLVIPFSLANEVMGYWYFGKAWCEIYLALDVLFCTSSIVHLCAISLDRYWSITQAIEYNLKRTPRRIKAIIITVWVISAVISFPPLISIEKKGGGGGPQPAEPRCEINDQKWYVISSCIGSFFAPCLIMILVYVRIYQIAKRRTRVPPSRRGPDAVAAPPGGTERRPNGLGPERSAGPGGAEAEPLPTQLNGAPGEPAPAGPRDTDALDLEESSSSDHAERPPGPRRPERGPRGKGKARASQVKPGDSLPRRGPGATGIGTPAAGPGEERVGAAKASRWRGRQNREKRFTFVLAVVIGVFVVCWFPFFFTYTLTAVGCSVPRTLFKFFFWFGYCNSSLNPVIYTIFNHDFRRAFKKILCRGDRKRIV
In short: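 Membranes from CHO-K1 cells stably expressing human α2A-adrenoceptor; 5 µg protein incubated with serial dilutions of agonist and 0.1 nM [35S]GTPγS in Tris buffer pH 7.4 with 1 µM GDP, MgCl2, NaCl, 30 min at RT. Filtered and counted by scintillation.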

Rattus norvegicus [4] = assay: Antihypertensive activity in Wistar rat assessed as inhibition of methoxamine-induced change in heart rate at 0.1 mg/kg, iv co-administered with 20 ug/kg/min methoxamine challenge; assay type: functional, organism-based; set-up: dose 0.1 mg/kg
In short: (§2)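 Male Wistar rats (200–290 g) anaesthetized with i.p. thiopental 70 mg/kg, maintained by thiopental infusion, 36–37 °C. Carotid catheter for BP/HR, jugular line for infusion. Methoxamine i.v. infusion 10 or 20 µg/kg/min began 10 min before 0.1 mg/kg i.v. bolus. Readout is ΔMAP or ΔHR from time 0. Five to seven rats per group; repeated-measures ANOVA.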

Rattus norvegicus [5] = assay: Anxiolytic activity in Sprague-Dawley rat assessed as loss of righting reflex at 2000 ug/kg, ip measured after 30 mins; assay type: functional, organism-based
In short: (§3)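 Male Sprague–Dawley rats (250–270 g) were handled by the experimenter one day before testing. Compound was dissolved in sterile saline and given i.p. If no loss of righting reflex occurred after 5 min, the dose was repeated, up to 2000 µg/kg cumulative. Animals were watched for righting reflex, locomotion, motor coordination and behaviour. Righting reflex was scored at 30 min.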

Rattus norvegicus [6] = assay: Toxicity in Sprague-Dawley rat assessed as increase in body temperature at 10 to 2000 ug/kg, ip measured after 30 mins; assay type: organism-based; settings: in vivo, 0.5 h
Rattus norvegicus [7] = assay: Anxiolytic activity in Sprague-Dawley rat assessed as loss of righting reflex at 10 ug/kg, ip measured after 30 mins; assay type: functional, organism-based; in short: as §3
Rattus norvegicus [8] = assay: Antihypertensive activity in Wistar rat assessed as inhibition of methoxamine-induced change in blood pressure at 0.1 mg/kg, iv administered 10 mins after 20 ug/kg/min methoxamine challenge; assay type: functional, organism-based; set-up: dose 0.1 mg/kg; in short: as §2
Rattus norvegicus [9] = assay: Antihypertensive activity in Wistar rat assessed as inhibition of methoxamine-induced change in heart rate at 0.1 mg/kg, iv administered 10 mins after 10 ug/kg/min methoxamine challenge; assay type: functional, organism-based; set-up: dose 0.1 mg/kg; in short: as §2

Structure (SMILES) | Ki [1] | Ki [2] | EC50 [3] | Activity (Rattus norvegicus [4]) | Activity (Rattus norvegicus [5]) | Activity (Rattus norvegicus [6]) | Activity (Rattus norvegicus [7]) | Activity (Rattus norvegicus [8]) | Activity (Rattus norvegicus [9])
Cc1cccc2cnn(CC3=NCCN3)c12.Cl | 6.84 µM | 0.607 µM | 17.4 µM | – | – | – | – | – | –
Cl.c1ccc2c(c1)cnn2CC1=NCCN1 | 42.2 µM | 0.0185 µM | 4.5 µM | – | – | – | – | – | –
Cl.Clc1cccc2cnn(CC3=NCCN3)c12 | 0.554 µM | 0.0064 µM | 16.6 µM | Active | Active | Toxic | inactive | inactive | inactive
